# In article PMC9398179 (Molecular Cancer Therapeutics, 2021):
# Where “and” joins values, the source holds several entries; their conditions need not be identical. Equal entries are not always repeated.
# Experiments:
# [1] = Plasma protein binding, human plasma; type: in vitro ADME
# [2] = test system: TGCT patients; details: across all trials of pexidartinib in TGCT; cited from earlier work
# [3] = test system: M-NFS-60 cells; assay: M-NFS-60 cell proliferation assay; type: cell-based, mouse; details: 1,000 ng/mL versus 10 ng/mL CSF1
# [4] = Plasma protein binding, mouse plasma; type: in vitro ADME
# [5] = test system: PC3 prostate cancer peritibial implant xenograft; assay: PC3 peritibial implant bone invasion xenograft model; type: in vivo, nude mice; details: 10 mg/kg once or twice daily, oral
# Method in brief: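 Male athymic nude mice acclimated 7 days, then implanted with 1×10^6 PC3 cells in serum-free MEM between tibia and fibula of the right leg. Randomized by body weight. Oral dosing began 6 h post-implant, days 1–32: 0.4% HPMC vehicle or test compound 10 mg/kg once or twice daily, n = 20 per group. Tumor burden = (length × width²)/2 from calipers, measured 2–3 times weekly.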
# [6] = test system: cytochrome P450 (CYP) isoforms; assay: Cytochrome P450 inhibition, all isoforms studied; type: in vitro ADME
# [7] = test system: cytochrome P450 (CYP) isoforms (all isoforms studied); assay: Cytochrome P450 inhibition, all isoforms studied; type: in vitro ADME
# [8] = Mouse pharmacokinetics at steady state; type: in vivo, DBA/1 mice; details: female, DBA/1, mouse, plasma, po, 3 mg/kg
# [9] = test system: tenosynovial giant cell tumor (TGCT); assay: Phase I/II study DCC-3014-01-001; type: in vivo, human
# [10] = biological target: hERG channel (Homo sapiens, UniProt Q12809); assay: Predictor hERG fluorescence polarization binding assay
# Chain of hERG channel (Q12809 whole entry): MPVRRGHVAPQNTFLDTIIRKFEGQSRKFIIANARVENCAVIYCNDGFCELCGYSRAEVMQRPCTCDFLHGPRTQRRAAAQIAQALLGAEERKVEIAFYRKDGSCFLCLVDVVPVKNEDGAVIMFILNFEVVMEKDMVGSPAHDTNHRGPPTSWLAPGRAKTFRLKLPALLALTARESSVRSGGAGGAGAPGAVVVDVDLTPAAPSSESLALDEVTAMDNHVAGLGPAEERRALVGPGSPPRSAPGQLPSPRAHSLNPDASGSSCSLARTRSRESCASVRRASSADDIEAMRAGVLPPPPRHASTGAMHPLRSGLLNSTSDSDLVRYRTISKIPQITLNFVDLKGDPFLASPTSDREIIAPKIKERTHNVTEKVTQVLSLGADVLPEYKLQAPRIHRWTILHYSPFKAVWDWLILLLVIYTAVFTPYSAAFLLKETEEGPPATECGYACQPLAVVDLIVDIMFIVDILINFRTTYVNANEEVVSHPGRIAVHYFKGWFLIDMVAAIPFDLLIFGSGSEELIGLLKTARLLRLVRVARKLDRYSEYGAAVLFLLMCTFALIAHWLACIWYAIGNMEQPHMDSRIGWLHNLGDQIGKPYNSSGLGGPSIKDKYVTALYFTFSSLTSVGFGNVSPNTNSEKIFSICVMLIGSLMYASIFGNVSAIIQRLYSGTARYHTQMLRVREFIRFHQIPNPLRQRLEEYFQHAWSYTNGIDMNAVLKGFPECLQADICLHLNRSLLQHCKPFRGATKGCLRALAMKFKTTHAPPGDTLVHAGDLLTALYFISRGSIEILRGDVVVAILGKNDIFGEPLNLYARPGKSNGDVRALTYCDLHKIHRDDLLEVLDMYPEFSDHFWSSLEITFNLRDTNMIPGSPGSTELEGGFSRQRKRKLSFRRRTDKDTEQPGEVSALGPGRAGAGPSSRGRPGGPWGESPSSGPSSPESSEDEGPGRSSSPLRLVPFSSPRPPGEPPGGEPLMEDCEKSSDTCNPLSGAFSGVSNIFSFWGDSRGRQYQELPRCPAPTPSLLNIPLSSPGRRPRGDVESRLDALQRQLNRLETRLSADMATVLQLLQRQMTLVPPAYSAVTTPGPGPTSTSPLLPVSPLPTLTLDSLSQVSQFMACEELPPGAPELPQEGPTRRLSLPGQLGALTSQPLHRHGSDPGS
# [11] = test system: MC38 colorectal cancer; assay: MC38 syngeneic colorectal cancer model; type: in vivo, C57BL/6 mice
# Method in brief: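 Female C57BL/6 mice implanted s.c. in the lower right flank with 1×10^6 MC38 cells in PBS. Randomized at mean tumor 104 mm³ and dosed days 12–39: test compound 10 mg/kg oral daily (0.4% HPMC vehicle) plus isotype or anti-PD1 10 mg/kg i.p. twice weekly, n = 15. Five per group taken day 32, 2 h post-dose; fresh tumors analysed by flow cytometry (macrophages CD45/CD11b/F4/80).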
# [12] = Crossover pharmacokinetic study in rats; type: in vivo, Sprague-Dawley rats
# Method in brief: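 Crossover design in 3 fasted male Sprague-Dawley rats. Single IV dose of 1 mg/kg in 20% Captisol / 25 mmol/L pH 2 phosphate buffer, or oral 10 mg/kg in 0.4% HPMC. Plasma sampled at 0, 0.083 (IV only), 0.25, 0.5, 1, 2, 4, 6, 8, 12 and 24 h and analysed by LC/MS.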
# [13] = test system: CSF1R signaling (phospho-ERK) in monocytes in human whole blood; assay: Whole blood phospho-ERK flow cytometry assay; type: cell-based; details: Monocyte, read-out: adjusted free IC50
# Method in brief: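 Whole blood from a healthy donor (K2EDTA) incubated with test compound in 100 µL aliquots for 4 h at 37°C, then stimulated with CSF1 10 ng/mL for 5 min. RBCs lysed and cells fixed, permeabilized on ice, and stained with anti-CD14-PE and anti-phospho-ERK1/2. Median phospho-ERK fluorescence measured in CD14⁺ cells, from 50,000 events in the WBC gate.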
# [14] = test system: human osteoclast precursors; assay: Osteoclast differentiation assay; type: cell-based; details: 240 h, read-out: IC50, osteoclast differentiation
# Method in brief: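 Human osteoclast precursors thawed into complete medium with 66 ng/mL RANKL and 33 ng/mL human CSF1. Plated at 2,500 cells/well onto serially diluted test compound in triplicate (0.1% DMSO final). Cultured 10 days at 37°C. Differentiation read as tartrate-resistant acid phosphatase activity in supernatant, absorbance at 550 nm.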
# [15] = test system: CSF1-stimulated cFOS expression in mouse spleens; assay: Mouse PK/PD model, six daily oral doses; type: in vivo
# [16] = test system: CD68+ macrophages; assay: CD68+ macrophages in rat tissues; type: in vivo, Sprague-Dawley rats; details: 15 mg/kg/day orally, 14 days
# Method in brief: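 Male Sprague-Dawley rats dosed orally for 14 days with 0.4% HPMC vehicle or test compound 15 mg/kg daily (5 per group). FFPE organ tissues stained for CD68 with DAPI counterstain. Five nonoverlapping fields imaged at 20× per tissue. Total cell counts and CD68⁺ cell density (cells/mm²) determined.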
# [17] = Crossover pharmacokinetic study in dogs; type: in vivo, Beagle dogs
# Method in brief: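 Crossover design in 3 fasted male Beagle dogs. Single IV dose of 1 mg/kg in 20% Captisol / 25 mmol/L pH 2 phosphate buffer, or oral 3, 10 or 30 mg/kg in 0.4% HPMC. Plasma sampled at 0, 0.083 (IV only), 0.25, 0.5, 1, 2, 4, 6, 8, 12 and 24 h. Quantified by LC/MS.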
# [18] = Mouse pharmacokinetics after a single oral dose; type: in vivo, DBA/1 mice; details: 3.75 mg/kg single oral dose
# [19] = biological target: MDR1 drug transporter (Homo sapiens, UniProt P08183); assay: MDR1 transporter inhibition; type: in vitro ADME
# Chain of MDR1 drug transporter (P08183 whole entry): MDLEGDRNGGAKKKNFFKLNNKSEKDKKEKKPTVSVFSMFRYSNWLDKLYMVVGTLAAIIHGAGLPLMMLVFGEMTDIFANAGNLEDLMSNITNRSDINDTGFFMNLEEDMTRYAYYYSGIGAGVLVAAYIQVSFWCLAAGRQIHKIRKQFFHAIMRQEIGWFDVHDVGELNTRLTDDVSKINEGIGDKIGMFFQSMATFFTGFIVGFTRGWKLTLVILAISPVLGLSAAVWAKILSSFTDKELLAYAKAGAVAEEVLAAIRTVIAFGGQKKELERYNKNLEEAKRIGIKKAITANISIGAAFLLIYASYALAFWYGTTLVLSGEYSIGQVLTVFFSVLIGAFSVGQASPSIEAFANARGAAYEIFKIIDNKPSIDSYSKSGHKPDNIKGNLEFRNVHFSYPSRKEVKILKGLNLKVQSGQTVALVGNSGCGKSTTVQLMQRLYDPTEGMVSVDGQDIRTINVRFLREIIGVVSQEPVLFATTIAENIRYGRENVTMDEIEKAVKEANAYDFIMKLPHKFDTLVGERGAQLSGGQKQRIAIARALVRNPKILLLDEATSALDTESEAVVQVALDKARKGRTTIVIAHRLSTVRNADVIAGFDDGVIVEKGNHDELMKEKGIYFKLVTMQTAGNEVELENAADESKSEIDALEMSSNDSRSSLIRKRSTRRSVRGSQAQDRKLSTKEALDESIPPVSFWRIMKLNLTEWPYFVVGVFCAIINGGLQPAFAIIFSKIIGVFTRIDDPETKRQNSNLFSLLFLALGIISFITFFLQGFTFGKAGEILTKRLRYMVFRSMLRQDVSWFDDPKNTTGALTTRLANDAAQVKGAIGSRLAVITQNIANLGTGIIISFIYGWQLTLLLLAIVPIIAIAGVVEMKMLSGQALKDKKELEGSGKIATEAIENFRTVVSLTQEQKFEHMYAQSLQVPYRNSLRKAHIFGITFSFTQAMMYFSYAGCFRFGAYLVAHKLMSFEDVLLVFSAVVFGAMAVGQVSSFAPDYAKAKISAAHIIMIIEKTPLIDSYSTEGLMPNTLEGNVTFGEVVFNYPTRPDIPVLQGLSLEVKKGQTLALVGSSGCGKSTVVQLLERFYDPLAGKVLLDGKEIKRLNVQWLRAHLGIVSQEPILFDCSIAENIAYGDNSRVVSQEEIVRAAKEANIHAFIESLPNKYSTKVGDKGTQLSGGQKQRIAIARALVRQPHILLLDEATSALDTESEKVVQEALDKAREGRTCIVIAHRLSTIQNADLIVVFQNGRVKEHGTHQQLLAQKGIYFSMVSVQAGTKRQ
# [20] = 3 TGCT patients, cycle 2 day 1, trough and 4 hours after dose
# [21] = male, Sprague-Dawley, rat, plasma, intravenous, 1 mg/kg
# [22] = male, beagle, dog, plasma, intravenous, 1 mg/kg
smiles,measurement,setting,value
"FC(F)(F)c1ccc(CNc2ccc(Cc3c[nH]c4ncc(Cl)cc34)cn2)cn1 [Pexidartinib, pexidartinib]",plasma protein binding,[1]; method and source not stated,> 99 % bound
same,serious hepatic adverse events assessed as probably drug-related,[2],five
same,loss of potency at high CSF1 ligand concentration,[3],3.8 fold
"Cc1nc(-c2cnc(NC(C)C)n(C)c2=O)ccc1Oc1ccnc(-c2cnn(C)c2)c1 [Vimseltinib, vimseltinib]",bound in plasma,[4],approximately 97.2%
same,primary tumor growth,[5],not affected
same,bone degradation (CT score 0–4),"[5]; to day 32, n = 20/cohort",statistically significant protection from bone degradation
same,time-dependent or metabolism-dependent inhibition of any CYP isoform,[6],no time-dependent or metabolism-dependent inhibition of any CYP isoform
same,IC50,[7],> 75 µM
same,AUC(0-t),[8],49300 ng·h/mL
same,average plasma concentration,[9]; [20],approximately 500 ng/mL
same,average plasma concentration (total drug),[9]; [20],"~ 1,200 nmol/L"
same,plasma CSF1 and IL34 levels,"[9]; 3 patients with TGCT, cycle 2 day 1, 30 mg once a day for 5 days then 30 mg twice weekly",increases in CSF1 and IL34 levels
same,"change in tumor size (RECIST v1.1, MRI)","[9]; patient 2, right hip TGCT, after two cycles",−25%
same,EC50,[10],> 25 µM
same,"EC20, hERG binding",[10]; in vitro binding assay,19.4 µM
same,reduction of TAMs in the primary tumor,"[11]; after 3 weeks of dosing, flow cytometry",> 6 fold
same,tumor growth inhibition (%TGI),"[11]; day 32, vimseltinib 10 mg/kg orally every day, anti-PD1 10 mg/kg i.p. twice a week",52%
same,Vd,[12]; [21],0.69 L/kg
same,clearance,[12]; [21],0.5 mL/min/kg
same,half-life,[12]; [21],14.2 h
same,oral bioavailability,"[12]; rats, 10 mg/kg oral versus 1 mg/kg IV",76 % F
same,IC50,[13],~0.014 µM
same,IC50,[14],0.0093 µM
same,inhibition of cFOS expression,"[15]; 3 mg/kg, six daily doses, at 24 and 48 hours",approximately 50%
same,inhibition of cFOS expression,"[15]; 3 mg/kg, six daily doses, for 12 hours",≥ 90%
same,EC50,"[15]; Mus musculus, po, read-out: free EC50",0.012 µg/mL and 28 nM
same,EC80,[15]; all animals in the steady-state study,"1,700 ng/mL"
same,inhibition of cFOS expression,"[15]; six daily oral doses of 1, 3, and 10 mg/kg",significantly inhibited cFOS expression
same,decrease in liver CD68+ macrophages,[16]; P < 0.0001,68%
same,decrease in colon CD68+ macrophages,[16]; P = 0.17,47%
same,bound to proteins in plasma,"[1]; human plasma, in vitro ultracentrifugation assay",approximately 96.5%
same,oral bioavailability,"[17]; dogs, simple vehicle",~ 30 % F
same,Vd,[17]; [22],1.33 L/kg
same,clearance,[17]; [22],2.5 mL/min/kg
same,half-life,[17]; [22],6.8 h
same,AUC0–24,[18],"28,987 ng*hour/mL"
same,IC50,[19],4.35 µM
